Blank lines part the entries; values can stand above or below the compound they belong to. Activity calls are given as the source filed them. The rule behind the calls is not given here.
Key:
Primary lung fibroblast [1] = experiment: Antifibrotic activity against TGFbeta1-induced fibrosis in human primary lung fibroblasts assessed as decrease in COL1A1 expression level at 91 to 500 ug/ml measured after 48 hrs by qRT-PCR analysis; format: functional, tissue-based; conditions: dose microg/ml 500, time 48.0 hrs, in the assay text read “at 500 ug/ml” for “at 91 to 500 ug/ml”
How it was run: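 Primary fibroblasts were treated for 48 h with TGFβ1 with or without compound (500 μg/mL). Extracted RNA was used for real-time PCR of COL1A1. N = 4, mean ± SD.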

Primary lung fibroblast [2] = experiment: Antifibrotic activity against TGFbeta1-induced fibrosis in human primary lung fibroblasts assessed as decrease in collagen type-1 protein level at 500 ug/ml measured after 72 hrs by immunoblotting analysis; format: functional, tissue-based; conditions: dose 500.0 µg/ml
How it was run: (§1)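 Primary human fibroblasts received vehicle, 10 ng/mL TGFβ1, 500 μg/mL compound, or TGFβ1 plus compound for 72 h. Vehicles were 4 mM HCl/0.1% BSA for TGFβ1 and 1× PBS for compound. Cell lysates and conditioned medium were immunoblotted with GAPDH as internal control. Densitometry is expressed as mean relative change versus vehicle or internal control ± SDEV, N = 3.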

Zone of skin [3] = experiment: Antifibrotic activity against TGFbeta1-induced dermal fibrosis in human skin assessed as reduction in COL1A1 expression level stimulated with TGFbeta1 for 24 hrs followed by compound treatment at 500 ug/ml measured after 72 hrs by qRT-PCR analysis; format: functional, tissue-based; conditions: Skin of body, dose 500.0 µg/ml
How it was run: (§2)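 Human skin in organ culture was treated with vehicle (1× PBS) or 10 ng/mL TGFβ1, then given 500 μg/mL compound 24 h later. CTGF expression in whole skin was read 24 h after compound addition. COL1A1 and FN expression in whole skin were read 72 h after compound addition.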

Primary lung fibroblast [4] = experiment: Antifibrotic activity against TGFbeta1-induced fibrosis in human primary lung fibroblasts assessed as decrease in alpha-SMA protein level at 500 ug/ml measured after 72 hrs by immunoblotting analysis; format: functional, tissue-based; conditions: dose 500.0 µg/ml; how it was run: as §1
Primary lung fibroblast [5] = experiment: Antifibrotic activity in human primary lung fibroblasts assessed as decrease in collagen type-1 protein level at 500 ug/ml measured after 72 hrs by immunoblotting analysis; format: functional, tissue-based; conditions: dose 500.0 µg/ml; how it was run: as §1
[6] = Solubility of the compound in water; format: physicochemical; conditions: buffer
Primary lung fibroblast [7] = experiment: Antifibrotic activity in against TGFbeta1-induced fibrosis in human primary lung fibroblasts assessed as decrease in collagen type-1 protein level at 500 ug/ml treated at 30 mins to 6 hrs post TGFbeta1 stimulation by immunoblotting analysis; format: functional, tissue-based; conditions: dose 500.0 µg/ml, time 6.5 hrs
How it was run: (§3)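 Therapeutic-timing design in fibroblasts: 500 μg/mL compound was added together with 10 ng/mL TGFβ1 or 30 min to 6 h after TGFβ1. Profibrotic factors were then assessed by immunoblotting.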

Primary lung fibroblast [8] = experiment: Antifibrotic activity in human primary lung fibroblasts assessed as decrease in CTGF protein level at 500 ug/ml measured after 72 hrs by immunoblotting analysis; format: functional, tissue-based; conditions: dose 500.0 µg/ml; how it was run: as §1
Mus musculus [9] = experiment: Antifibrotic activity against bleomycin-induced C57BL/6J mouse lung fibrosis model assessed as reduction in hydroxyproline level in lung at 2%, po via gavage administered as single dose measured on 14 days by hydroxyproline assay; format: functional, organism-based; conditions: time day 14
How it was run: (§4)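 Mouse groups received PBS, bleomycin, or bleomycin plus 2% compound. Lung histology was assessed 14 days post-treatment. Lung COL1A2 mRNA was measured at 5 days, normalized to GAPDH. Lung hydroxyproline (total collagen) was measured at 14 days. Data are mean ± SD.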

Primary lung fibroblast [10] = experiment: Antifibrotic activity against TGFbeta1-induced fibrosis in human primary lung fibroblasts assessed as decrease in IGFBP-3 protein level at 500 ug/ml treated at 30 mins to 6 hrs post TGFbeta1 stimulation by immunoblotting analysis; format: functional, tissue-based; conditions: dose 500.0 µg/ml, time 6.5 hrs; how it was run: as §3
Primary lung fibroblast [11] = experiment: Antifibrotic activity in human primary lung fibroblasts assessed as decrease in alpha-SMA protein level at 500 ug/ml measured after 72 hrs by immunoblotting analysis; format: functional, tissue-based; conditions: dose 500.0 µg/ml; how it was run: as §1
Primary lung fibroblast [12] = experiment: Antifibrotic activity against TGFbeta1-induced fibrosis in human primary lung fibroblasts assessed as decrease in TGFbeta1-induced fibronectin protein level at 500 ug/ml treated at 30 mins to 6 hrs post TGFbeta1 stimulation by immunoblotting analysis; format: functional, tissue-based; conditions: dose 500.0 µg/ml, time 6.5 hrs; how it was run: as §3
Zone of skin [13] = experiment: Antifibrotic activity against TGFbeta1-induced dermal fibrosis in human skin assessed as reduction in fibronectin expression level stimulated with TGFbeta1 for 24 hrs followed by compound treatment at 500 ug/ml measured after 72 hrs by qRT-PCR analysis; format: functional, tissue-based; conditions: Skin of body, dose 500.0 µg/ml; how it was run: as §2
Primary lung fibroblast [14] = experiment: Antifibrotic activity against TGFbeta1-induced fibrosis in human primary lung fibroblasts assessed as decrease in fibronectin protein level at 500 ug/ml measured after 72 hrs by immunoblotting analysis; format: functional, tissue-based; conditions: dose 500.0 µg/ml; how it was run: as §1
Primary lung fibroblast [15] = experiment: Antifibrotic activity against TGFbeta1-induced fibrosis in human primary lung fibroblasts assessed as decrease in IGFBP-3 protein level at 500 ug/ml measured after 72 hrs by immunoblotting analysis; format: functional, tissue-based; conditions: dose 500.0 µg/ml; how it was run: as §1
Mus musculus [16] = experiment: Antifibrotic activity against bleomycin-induced C57BL/6J mouse lung fibrosis model assessed as reduction in COL1A2 mRNA level at 2%, po via gavage administered as single dose measured within 5 days by qRT-PCR analysis; format: functional, organism-based; conditions: time day <=5; how it was run: as §4
[17] = Lipophilicity, log P of the compound; format: physicochemical; conditions: octanol/water
Primary lung fibroblast [18] = experiment: Antifibrotic activity in human primary lung fibroblasts assessed as decrease in fibronectin protein level at 500 ug/ml measured after 72 hrs by immunoblotting analysis; format: functional, tissue-based; conditions: dose 500.0 µg/ml; how it was run: as §1
Mus musculus [19] = experiment: Antifibrotic activity against bleomycin-induced C57BL/6J mouse lung fibrosis model at 2%, po via gavage administered as single dose measured after 14 days by hematoxylin and eosin staining based microscopic analysis; format: functional, organism-based; conditions: time day 14; how it was run: as §4
Primary lung fibroblast [20] = experiment: Antifibrotic activity against TGFbeta1-induced fibrosis in human primary lung fibroblasts assessed as decrease in alpha-SMA protein level at 500 ug/ml treated at 30 mins to 6 hrs post TGFbeta1 stimulation by immunoblotting analysis; format: functional, tissue-based; conditions: dose 500.0 µg/ml, time 6.5 hrs; how it was run: as §3
Primary lung fibroblast [21] = experiment: Antifibrotic activity against TGFbeta1-induced fibrosis in human primary lung fibroblasts assessed as decrease in CTGF protein level at 500 ug/ml treated at 30 mins to 6 hrs post TGFbeta1 stimulation by immunoblotting analysis; format: functional, tissue-based; conditions: dose 500.0 µg/ml, time 6.5 hrs; how it was run: as §3
Primary lung fibroblast [22] = experiment: Antifibrotic activity against TGFbeta1-induced fibrosis in human primary lung fibroblasts assessed as decrease in CTGF protein level at 500 ug/ml measured after 72 hrs by immunoblotting analysis; format: functional, tissue-based; conditions: dose 500.0 µg/ml; how it was run: as §1
Zone of skin [23] = experiment: Antifibrotic activity against TGFbeta1-induced dermal fibrosis in human skin assessed as reduction in CTGF expression level stimulated with TGFbeta1 for 24 hrs followed by compound treatment at 500 ug/ml measured after 24 hrs by QRT-PCR analysis; format: functional, tissue-based; conditions: Skin of body, dose 500.0 µg/ml; how it was run: as §2
[24] = Toxicity in bleomycin-induced C57BL/6J mouse lung fibrosis model assessed as improvement in mouse survival relative to control; conditions: in vivo
Primary lung fibroblast [25] = experiment: Antifibrotic activity in human primary lung fibroblasts assessed as decrease in IGFBP-3 protein level at 500 ug/ml measured after 72 hrs by immunoblotting analysis; format: functional, tissue-based; conditions: dose 500.0 µg/ml; how it was run: as §1
Primary lung fibroblast [26] = experiment: Antifibrotic activity against TGFbeta1-induced fibrosis in human primary lung fibroblasts assessed as decrease in IGFBP-3 protein level at 10 to 60 ug/ml measured after 72 hrs by immunoblotting analysis; format: functional, tissue-based; conditions: dose microg/ml 10-60, time 72.0 hrs
How it was run: (§5)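 Primary human fibroblasts were exposed for 72 h to vehicle (DMSO), TGFβ1, or TGFβ1 plus compound at the indicated concentrations. Fibrotic factors in cell lysates and conditioned medium were detected by immunoblotting, with GAPDH as internal control.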

Primary lung fibroblast [27] = experiment: Antifibrotic activity against TGFbeta1-induced fibrosis in human primary lung fibroblasts assessed as decrease in collagen type-1 protein level at 10 to 60 ug/ml measured after 72 hrs by immunoblotting analysis; format: functional, tissue-based; conditions: dose microg/ml 10-60, time 72.0 hrs; how it was run: as §5
Primary lung fibroblast [28] = experiment: Antifibrotic activity against TGFbeta1-induced fibrosis in human primary lung fibroblasts assessed as decrease in CTGF protein level at 10 to 60 ug/ml measured after 72 hrs by immunoblotting analysis; format: functional, tissue-based; conditions: dose microg/ml 10-60, time 72.0 hrs; how it was run: as §5
Primary lung fibroblast [29] = experiment: Antifibrotic activity against TGFbeta1-induced fibrosis in human primary lung fibroblasts assessed as decrease in alpha-SMA protein level at 10 to 60 ug/ml measured after 72 hrs by immunoblotting analysis; format: functional, tissue-based; conditions: dose microg/ml 10-60, time 72.0 hrs; how it was run: as §5
Primary lung fibroblast [30] = experiment: Antifibrotic activity against TGFbeta1-induced fibrosis in human primary lung fibroblasts assessed as decrease in fibronectin protein level at 10 to 60 ug/ml measured after 72 hrs by immunoblotting analysis; format: functional, tissue-based; conditions: dose microg/ml 10-60, time 72.0 hrs; how it was run: as §5

SMILES: [O-][S+](CC1(F)COC1)c1cccc(F)c1 (racemic)
Activity (Primary lung fibroblast [1]): Active

solubility [6]: Soluble
logP [17]: -0.7
SMILES: CC1(C[S+]([O-])CC2(C)COC2)COC1
Activity (Primary lung fibroblast [2]): Active
Activity (Zone of skin [3]): Active
Activity (Primary lung fibroblast [4]): Active
Activity (Primary lung fibroblast [5]): Active
Activity (Primary lung fibroblast [7]): Active
Activity (Primary lung fibroblast [8]): Active
Activity (Mus musculus [9]): Active
Activity (Primary lung fibroblast [10]): Active
Activity (Primary lung fibroblast [11]): Active
Activity (Primary lung fibroblast [12]): Active
Activity (Zone of skin [13]): Active
Activity (Primary lung fibroblast [14]): Active
Activity (Primary lung fibroblast [15]): Active
Activity (Mus musculus [16]): Active
Activity (Primary lung fibroblast [18]): Active
Activity (Mus musculus [19]): Active
Activity (Primary lung fibroblast [20]): Active
Activity (Primary lung fibroblast [21]): Active
Activity (Primary lung fibroblast [22]): Active
Activity (Zone of skin [23]): Active
Activity [24]: 87.5%
Activity (Primary lung fibroblast [25]): Active

SMILES: CC1(C[S+]([O-])c2ccccc2)COC1 (racemic)
Activity (Primary lung fibroblast [26]): Active
Activity (Primary lung fibroblast [27]): Active
Activity (Primary lung fibroblast [28]): Active
Activity (Primary lung fibroblast [29]): Active
Activity (Primary lung fibroblast [30]): Active

From ChEMBL document CHEMBL4725484, “Oxetanyl Sulfoxide MMS-350 Ameliorates Pulmonary Fibrosis In Vitro, In Vivo, and Ex Vivo” (ACS Med Chem Lett, 2020)
